Measurements as given in article PMC2887662 (Journal of medicinal chemistry, 2010).
pIC50: −log10 of the molar value. “Also recorded” adds a separate entry of the source.

What was measured:
[1] = test system: panel of six different human tumor cell lines; assay: Antiproliferative activity, panel of six cell lines; assay type: cell-based; conditions: for pIC50: Homo sapiens, read-out: IC50 values, range against the cell lines; for antiproliferative activity (in words): six human tumor cell lines
Method in brief: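 Cells in RPMI-1640 (Jurkat, HL-60, K562) or DMEM (MCF7, A549, HeLa) with 10% FBS and penicillin/streptomycin. 8 × 10^3 cells/well were preincubated 18 h, then exposed to a range of test compound concentrations in complete medium for 72 h at 37 °C, 5% CO2. Viability was read by MTT.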

HeLa cells = assay: Flow cytometric cell cycle analysis, HeLa; assay type: cell-based, human; conditions: for G2/M cell population: 30 nM, 48 h, control 12%; for cell cycle effect in HeLa: 7 to 250 nM, 24 h
Jurkat cells [2] = assay: Flow cytometric cell cycle analysis, Jurkat; assay type: cell-based, human
Jurkat cells [3] = assay: Annexin-V/PI apoptosis assay; assay type: cell-based, human; conditions: 50 nM, 24-72 h
Method in brief: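 After treatment for different times, Jurkat cells are co-stained with annexin-V-FITC (per the kit instructions) and PI. They are analysed by flow cytometry with excitation at 488 nm and emission filters at 525 nm (FITC, green) and 585 nm (PI, red). Externalised phosphatidylserine is scored as annexin-V positive cells.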

Jurkat cells [4] = assay: Mitochondrial membrane potential; assay type: cell-based, human; conditions: 50 nM
Method in brief: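 Mitochondrial potential is probed with the lipophilic cation JC-1. After different treatment times, cells are pelleted and resuspended in HBSS containing 1 µM JC-1, held for 10 min at 37 °C, then spun and resuspended in HBSS. Polarised mitochondria form aggregates with shifted emission. On depolarisation, JC-1 monomers emit at 530 nm.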

Jurkat cells [5] = assay: Mitochondrial ROS production; assay type: cell-based, human; conditions: up to 72 h, HE and H2DCFDA
Method in brief: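 After different treatment times, cells are pelleted and resuspended in HBSS containing hydroethidine (2.5 µM) or H2DCFDA (0.1 µM). They are incubated for 30 min at 37 °C, spun and resuspended in HBSS. Fluorescence is recorded directly by flow cytometry, with excitation at 488 nm and emission at 585 nm (ethidium, from superoxide) or 530 nm (DCF, from peroxides).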

[6] = test system: caspase-3 in Jurkat cells; assay: Caspase-3 activation by flow cytometry; assay type: cell-based, human; conditions: 50 nM, 24, 48, 72 h
Method in brief: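 After different incubation times with test compound, cells are pelleted and fixed in Cytofix buffer for 20 min, then washed with Perm/Wash. They are stained for 30 min with a FITC-conjugated antibody against the human active caspase-3 fragment, washed and analysed by flow cytometry. Results are given as percentage of caspase-3 active fragment positive cells.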

[7] = test system: PARP and Bcl-2 in Jurkat cells; assay: Western blot for PARP cleavage and Bcl-2 expression; assay type: cell-based, human; conditions: 50 nM; for PARP cleavage: 24 h
Method in brief: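 Jurkat cells were treated with test compound for varying times, washed in cold PBS and lysed on ice for 30 min. Lysates were spun at 15000g, 4 °C, 10 min, and protein was measured by BCA. 20 µg protein per lane was run on 7.5–15% SDS–PAGE and blotted to PVDF. Blots were probed with rabbit anti-Bcl-2 or anti-PARP (1:1000, 2 h, RT), then HRP secondary, and developed by ECL. Blots were stripped and reprobed for β-actin as loading control.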

HUVECs expressing GFP = assay: Endothelial cell shape change assay; assay type: cell-based, human; conditions: 30 min after drug addition
Method in brief: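 GFP-expressing HUVECs were grown in EGM-2 with endothelial cell growth supplement and seeded on collagen-coated slides 1 day before assay. Morphology and GFP fluorescence were imaged by confocal microscopy before and at several times after test compound addition. The GFP-positive cell area was quantified by image analysis.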

[8] = test system: chick aortic vascular sprouts; assay: Chick aortic ring assay; assay type: cell-based; conditions: 30 min incubation
Method in brief: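 Aortic arches from day 14 chick embryos were cut into cross-sectional slices and embedded in Matrigel with complete medium. Endothelial sprouts or channels formed over 24–48 h. Various concentrations of test compound were then added, and vascular channels were photographed before and 30 min after addition.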

Structure (SMILES): COc1ccc(/C=C\c2cc(OC)c(OC)c(OC)c2)cc1O [CA-4, combretastatin A-4, reference compound]
- pIC50 [1]: 6.43 to 8.40

Structure (SMILES): COc1cc(-n2ncnc2-c2ccccc2)cc(OC)c1OC [Compound 4a]
- antiproliferative activity (in words) [1]: did not yield active compounds

Structure (SMILES): COc1cc(-n2ncnc2-c2ccc(F)cc2)cc(OC)c1OC [Compound 4b]
- antiproliferative activity (in words) [1]: did not yield active compounds

Structure (SMILES): COc1cc(-n2ncnc2-c2cccc(F)c2)cc(OC)c1OC [Compound 4c]
- antiproliferative activity (in words) [1]: did not yield active compounds

Structure (SMILES): COc1cc(-n2ncnc2-c2ccc(Cl)cc2)cc(OC)c1OC [Compound 4d]
- antiproliferative activity (in words) [1]: did not yield active compounds

Structure (SMILES): COc1cc(-n2ncnc2-c2ccc(Cl)c(Cl)c2)cc(OC)c1OC [Compound 4f]
- antiproliferative activity (in words) [1]: did not yield active compounds

Structure (SMILES): COc1cccc(-c2ncnn2-c2cc(OC)c(OC)c(OC)c2)c1 [Compound 4i]
- antiproliferative activity (in words) [1]: dramatic drop of potency; also recorded: inactivity

Structure (SMILES): COc1ccccc1-c1ncnn1-c1cc(OC)c(OC)c(OC)c1 [Compound 4j]
- antiproliferative activity (in words) [1]: dramatic drop of potency

Structure (SMILES): CCOc1ccc(-c2ncnn2-c2cc(OC)c(OC)c(OC)c2)cc1 [Compound 4l, 1-(3,4,5-Trimethoxyphenyl)-5-(4-ethoxyphenyl)-1H-1,2,4-triazole]
- G2/M cell population (HeLa cells): over 70%
- cell cycle effect in HeLa (HeLa cells): clear G2/M arrest pattern in a concentration-dependent manner
- cell cycle effect in Jurkat (Jurkat cells [2]): significant block in the G2/M phase
- induction of apoptosis (annexin-V positive cells) (Jurkat cells [3]): significant induction of apoptotic cells after 24 h
- mitochondrial transmembrane potential (JC-1) (Jurkat cells [4]): depolarization of the mitochondrial membrane potential
- ROS production (Jurkat cells [5]): induced the production of large amounts of ROS
- caspase-3 activation [6]: activation of caspase-3 in a time-dependent manner
- Bcl-2 expression [7]: decreased expression of Bcl-2
- PARP cleavage [7]: extensive formation of the typical 89 kDa fragment of PARP
- lowest concentration causing HUVEC retraction and membrane blebs (HUVECs expressing GFP): 0.5 µM
- effect on vascular sprouts from chick aortic ring [8]: disrupted formation of vascular sprouts

Structure (SMILES): CCOc1cccc(-c2ncnn2-c2cc(OC)c(OC)c(OC)c2)c1 [Compound 4m]
- antiproliferative activity (in words) [1]: inactivity

Structure (SMILES): CCOc1ccc(-c2ncnn2-c2cc(OC)c(OC)c(OC)c2)cc1Cl [Compound 4o, 5-(3-Chloro-4-ethoxyphenyl)-1-(3,4,5-trimethoxyphenyl)-1H-1,2,4-triazole]
- pIC50 [1]: 7.70 to 8.52
- G2/M cell population (HeLa cells): over 70%
- cell cycle effect in HeLa (HeLa cells): clear G2/M arrest pattern in a concentration-dependent manner
- cell cycle effect in Jurkat (Jurkat cells [2]): significant block in the G2/M phase
- induction of apoptosis (annexin-V positive cells) (Jurkat cells [3]): significant induction of apoptotic cells after 24 h
- mitochondrial transmembrane potential (JC-1) (Jurkat cells [4]): depolarization of the mitochondrial membrane potential
- ROS production (Jurkat cells [5]): induced the production of large amounts of ROS
- caspase-3 activation [6]: activation of caspase-3 in a time-dependent manner
- Bcl-2 expression [7]: decreased expression of Bcl-2
- PARP cleavage [7]: extensive formation of the typical 89 kDa fragment of PARP

Structure (SMILES): COc1cc(-n2ncnc2-c2cccc([N+](=O)[O-])c2)cc(OC)c1OC [Compound 4r]
- antiproliferative activity (in words) [1]: did not yield active compounds
